Source: ChEMBL document CHEMBL1142960, “Synthesis and structure-activity relationships for 2,4-dinitrobenzamide-5-mustards as prodrugs for the Escherichia coli nfsB nitroreductase in gene therapy” (J Med Chem, 2007)
Values after ≈ are worked out from the molar mass of the structure shown.

Columns and labels:
[1] = system: EMT6; assay: Selectivity ratio of IC50 for EMT6 NTR-ve cells to IC50 forEMT6 NTRpuro cells; type: functional, Mus musculus
[2] = Solubility in alpha MEM; type: physicochemical
Summary of the method: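 Solubility (mM) in α-MEM with 5% fetal calf serum at ambient temperature, measured by HPLC.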

[3] = Selectivity ratio of IC50 for Skov3 NTR-ve cells to IC50 for Skov3 NTRneo cells; type: functional, Homo sapiens
[4] = Antiproliferative activity against human wild type Skov3 NTR-ve cells after 18 hrs; type: functional, cell-based
[5] = system: EMT6; assay: Antiproliferative activity against mouse wild type EMT6 NTR-ve cells after 18 hrs; type: functional, cell-based; details: EMT6, 18 h
[6] = system: WiDr; assay: Antiproliferative activity against human WiDr NTRneo cells after 18 hrs; type: functional, cell-based
[7] = Stability in alpha MEM at 37 degC after 24 hrs; type: physicochemical; details: read-out: Stability
Summary of the method: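 Percent parent compound remaining, by HPLC, after holding in α-MEM with 5% fetal calf serum at 37 °C for 24 h.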

[8] = system: WiDr; assay: Antiproliferative activity against human wild type WiDr NTR-ve cells after 18 hrs; type: functional, cell-based
[9] = system: EMT6; assay: Antiproliferative activity against mouse EMT6 NTRpuro cells after 18 hrs; type: functional, cell-based; details: EMT6, 18 h
[10] = Antiproliferative activity against human Skov3 NTRneo cells after 18 hrs; type: functional, cell-based; details: SK-OV-3, 18 h
[11] = system: WiDr; assay: Selectivity ratio of IC50 for WiDr NTR-ve cells to IC50 for WiDr NTRneo cells; type: functional, Homo sapiens
[12] = system: V79; assay: Antiproliferative activity against chinese hamster V79 NTRpuro cells after 18 hrs; type: functional, cell-based; details: Cricetulus griseus, V79, 18 h
[13] = system: V79; assay: Selectivity ratio of IC50 for V79 NTR-ve cells to IC50 for V79 NTRpuro cells; type: functional, Cricetulus griseus
[14] = system: V79; assay: Antiproliferative activity against chinese hamster wild-type V79 NTR-ve cells after 18 hrs; type: functional, cell-based; details: Cricetulus griseus, V79, 18 h

SMILES | Ratio IC50 [1] | solubility [2] [µM] | Ratio IC50 [3] | IC50 [4] [µM] | IC50 [5] [µM] | IC50 [6] [µM] | remaining at 24 h [7] [%] | IC50 [8] [µM] | IC50 [9] [µM] | IC50 [10] [µM] | Ratio IC50 [11] | IC50 [12] [µM] | Ratio IC50 [13] | IC50 [14] [µM]
CS(=O)(=O)OCCN(CCCl)c1cc(C(=O)NCC(O)CO)c([N+](=O)[O-])cc1[N+](=O)[O-] (centres undefined) | 344 | 2100 (≈ 1020 µg/mL) | 286 | 1380 | 1210 | 6 | 74 | 1230 | 3.81 | 5 | 328 | – | – | –
O=C(NCCCCN1CCOCC1)c1cc(N(CCCl)CCCl)c([N+](=O)[O-])cc1[N+](=O)[O-] | 28 | 2000 (≈ 985 µg/mL) | 61 | 447 | 192 | 23 | 91 | 68 | 7.4 | 9.3 | 3 | 25 | 5.9 | 142
CS(=O)(=O)c1cc([N+](=O)[O-])c(N(CCCl)CCCl)cc1C(N)=O | – | 60 (≈ 23.1 µg/mL) | – | > 50 | > 50 | > 50 | 74 | > 50 | > 50 | > 50 | – | > 50 | – | > 50
COC(=O)CCNC(=O)c1cc(N(CCBr)CCBr)c([N+](=O)[O-])cc1[N+](=O)[O-] | 149 | 280 (≈ 147 µg/mL) | 49 | 110 | 76 | 2.1 | 70 | 80 | 0.59 | 2.3 | 47 | 1.1 | 45 | 52
O=C(NO)c1cc(N(CCBr)CCBr)c([N+](=O)[O-])cc1[N+](=O)[O-] | 500 | 1200 (≈ 547 µg/mL) | 180 | 59 | 33 | 0.39 | 69 | 45 | 0.07 | 0.31 | 92 | 0.2 | 180 | 34
NCCNC(=O)c1cc(N(CCCl)CCCl)c([N+](=O)[O-])cc1[N+](=O)[O-] | 413 | 9200 (≈ 3630 µg/mL) | 69 | 417 | 124 | 5.9 | 99 | 180 | 0.37 | 6.8 | 38 | 52 | 11 | 462
O=C(O)CCNC(=O)c1cc(N(CCBr)CCBr)c([N+](=O)[O-])cc1[N+](=O)[O-] | 17 | 8400 (≈ 4300 µg/mL) | 12 | 67 | 40 | 7.6 | – | 40 | 2.4 | 7.6 | 4.8 | 13 | 45 | 54
O=C(NC(CO)(CO)CO)c1cc(N(CCCl)CCCl)c([N+](=O)[O-])cc1[N+](=O)[O-] | 1530 | 1800 (≈ 819 µg/mL) | 205 | 970 | 693 | 9.8 | 97 | 700 | 0.45 | 4.2 | 61 | 13 | 91 | 1050
CS(=O)(=O)NC(=O)c1cc(N(CCCl)CCCl)c([N+](=O)[O-])cc1[N+](=O)[O-] | 2 | 17000 (≈ 7300 µg/mL) | 6.7 | 1040 | 450 | 223 | 100 | 1310 | 278 | 160 | 5.4 | 237 | 1.5 | 328
CC(O)CNC(=O)c1cc(N(CCCl)CCCl)c([N+](=O)[O-])cc1[N+](=O)[O-] (centres undefined) | 233 | 1200 (≈ 491 µg/mL) | 75 | 705 | 593 | 19 | 107 | 586 | 2.6 | 9.5 | 30 | 21 | 21 | 438
O=C(O)CCNC(=O)c1cc(N(CCCl)CCCl)c([N+](=O)[O-])cc1[N+](=O)[O-] | 13 | – | 11 | 5720 | 4630 | 1810 | – | 6390 | 424 | 643 | 3.5 | 470 | 9.5 | 4890
O=C(NOCCO)c1cc(N(CCCl)CCCl)c([N+](=O)[O-])cc1[N+](=O)[O-] | 85 | 2100 (≈ 864 µg/mL) | >90 | > 1190 | 560 | 25 | 100 | 895 | 6.6 | 11 | 39 | 13 | 76 | 750
O=C(NCCCN1CCOCC1)c1cc(N(CCCl)CCCl)c([N+](=O)[O-])cc1[N+](=O)[O-] | 8 | 22000 (≈ 10500 µg/mL) | 14 | 692 | 199 | 90 | 96 | 163 | 24 | 55 | 1.9 | 105 | 3.4 | 348
O=C(NCCCN1CCOCC1)c1cc(N(CCBr)CCBr)c([N+](=O)[O-])cc1[N+](=O)[O-] | 3.6 | 860 (≈ 488 µg/mL) | 7.3 | 272 | 56 | 57 | 74 | 134 | 16 | 34 | 2.4 | 16 | 9.2 | 148
CN(C)CCNC(=O)c1cc(N(CCCl)CCCl)c([N+](=O)[O-])cc1[N+](=O)[O-] | 1.8 | – | 6 | 246 | 62 | 66 | 103 | 62 | 35 | 44 | 0.9 | 81 | 1.1 | 89
